Reference: ChEMBL document CHEMBL3124917, “Design, synthesis, and biological evaluation of deuterated C-aryl glycoside as a potent and long-acting renal sodium-dependent glucose cotransporter 2 inhibitor for the treatment of type 2 diabetes” (J Med Chem, 2014)

Tested on: Canis familiaris
Test: Antidiabetic activity in Beagle dog assessed as urinary glucose excretion at 0.03 mg/kg, po administered 1 hr prior to glucose challenge measured after 8 to 24 hrs relative to dapagliflozin
Format: functional, Canis lupus familiaris, Urine
Details: not given
Procedure, shortened: (§1)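 Overnight-fasted beagle dogs, n = 3 per group, given 0.03 mg/kg orally by gavage in 10% PEG400; vehicle controls received 10% PEG400. Oral glucose (2 g/kg, 5 mL/kg) given 1 h post-dose. Expressed as % of reference positive control; mean ± SD.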

Structure (SMILES) | Activity [mg]
COc1ccc(Cc2cc([C@@H]3O[C@H](CO)[C@@H](O)[C@H](O)[C@H]3O)ccc2Cl)cc1 | 10900

Tested on: Canis familiaris
Test: Antidiabetic activity in Beagle dog assessed as urinary glucose excretion at 0.03 mg/kg, po administered 1 hr prior to glucose challenge measured after 1 to 8 hrs relative to dapagliflozin
Format: functional, Canis lupus familiaris, Urine
Details: not given
Procedure, shortened: as §1, with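 “post-dose. Urine collected in metabolic cages at 0–8 and 8–24 h, glucose read on a biochemistry analyzer.” for “post-dose.”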

Structure (SMILES) | Activity [mg]
COc1ccc(Cc2cc([C@@H]3O[C@H](CO)[C@@H](O)[C@H](O)[C@H]3O)ccc2Cl)cc1 | 3620

Tested on: Rattus norvegicus
Test: Antidiabetic activity in Sprague-Dawley rat assessed as urinary glucose excretion at 1 mg/kg, po administered 1 hr prior to glucose challenge measured after 1 to 4 hrs relative to dapagliflozin
Format: functional, Urine
Details: not given
Procedure, shortened: (§2)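 Overnight-fasted Sprague-Dawley rats, n = 3 per group, dosed 1 mg/kg by oral gavage in 30% PEG400; controls received vehicle. Oral glucose (2 g/kg, 10 mL/kg) given 1 h post-dose. Urine collected in metabolic cages at 0–4 and 4–24 h, glucose measured on a biochemistry analyzer. Expressed as % of reference positive control; mean ± SD.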

Structure (SMILES) | Activity [mg]
COc1ccc(Cc2cc([C@@H]3O[C@H](CO)[C@@H](O)[C@H](O)[C@H]3O)ccc2Cl)cc1 | 233

Tested on: not listed separately
Test: Cmax in Sprague-Dawley rat at 1 mg/kg, po by LC-MS/MS analysis
Format: ADME, organism-based
Design: dose 1 mg/kg, route oral
Details: in vivo
Procedure, shortened: (§3)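 Male Sprague-Dawley rats, n = 4 per group, overnight-fasted. Oral gavage of 3 or 1 mg/kg in 30% PEG400; i.v. arm at 1 mg/kg. Orbital plexus blood taken under ether at 0.083–24 h; plasma deproteinized and assayed by LC-MS/MS. Noncompartmental parameters derived; mean ± SD reported.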

Structure (SMILES) | Cmax [ng/mL]
COc1ccc(Cc2cc([C@@H]3O[C@H](CO)[C@@H](O)[C@H](O)[C@H]3O)ccc2Cl)cc1 | 165

Tested on: not listed separately
Test: AUC (0 to infinity) in Sprague-Dawley rat at 1 mg/kg, iv by LC-MS/MS analysis
Format: ADME, organism-based
Design: time infinity, dose 1 mg/kg, route intravenous
Details: plasma
Procedure, shortened: as §3

Structure (SMILES) | AUC(0-inf) [ng·h/mL]
COc1ccc(Cc2cc([C@@H]3O[C@H](CO)[C@@H](O)[C@H](O)[C@H]3O)ccc2Cl)cc1 | 1220

Tested on: Rattus norvegicus
Test: Antidiabetic activity in Sprague-Dawley rat assessed as urinary glucose excretion at 1 mg/kg, po administered 1 hr prior to glucose challenge measured after 4 to 24 hrs relative to dapagliflozin
Format: functional, Urine
Details: not given
Procedure, shortened: as §2

Structure (SMILES) | Activity [mg]
COc1ccc(Cc2cc([C@@H]3O[C@H](CO)[C@@H](O)[C@H](O)[C@H]3O)ccc2Cl)cc1 | 1660

Tested on: not listed separately
Test: Clearance in Sprague-Dawley rat at 1 mg/kg, iv by LC-MS/MS analysis
Format: ADME, organism-based
Design: dose 1 mg/kg, route intravenous
Details: in vivo
Procedure, shortened: as §3

Structure (SMILES) | clearance [mL/min/kg]
COc1ccc(Cc2cc([C@@H]3O[C@H](CO)[C@@H](O)[C@H](O)[C@H]3O)ccc2Cl)cc1 | 14

Tested on: not listed separately
Test: AUC (0 to infinity) in Sprague-Dawley rat at 1 mg/kg, po by LC-MS/MS analysis
Format: ADME, organism-based
Design: time infinity, dose 1 mg/kg, route oral
Details: plasma
Procedure, shortened: as §3

Structure (SMILES) | AUC(0-inf) [ng·h/mL]
COc1ccc(Cc2cc([C@@H]3O[C@H](CO)[C@@H](O)[C@H](O)[C@H]3O)ccc2Cl)cc1 | 943

Tested on: Rattus norvegicus
Test: Antidiabetic activity in Sprague-Dawley rat assessed as urinary glucose excretion at 1 mg/kg, po administered 1 hr prior to glucose challenge measured after 1 to 24 hrs relative to dapagliflozin
Format: functional, Urine
Details: not given
Procedure, shortened: as §2

Structure (SMILES) | Activity [mg]
COc1ccc(Cc2cc([C@@H]3O[C@H](CO)[C@@H](O)[C@H](O)[C@H]3O)ccc2Cl)cc1 | 1890

Tested on: not listed separately
Test: AUC (0 to infinity) in Sprague-Dawley rat at 3 mg/kg, po by LC-MS/MS analysis
Format: ADME, organism-based
Design: time infinity, dose 3 mg/kg, route oral
Details: plasma
Procedure, shortened: as §3

Structure (SMILES) | AUC(0-inf) [ng·h/mL]
COc1ccc(Cc2cc([C@@H]3O[C@H](CO)[C@@H](O)[C@H](O)[C@H]3O)ccc2Cl)cc1 | 5350

Tested on: not listed separately
Test: Drug metabolism in Sprague-Dawley rat assessed as compound remaining at 50 mg/kg, po after 5 days by HPLC analysis
Format: ADME, organism-based
Design: dose 50 mg/kg, route oral
Details: in vivo, read-out: Drug metabolism

Structure (SMILES) | remaining at 120 h [%]
COc1ccc(Cc2cc([C@@H]3O[C@H](CO)[C@@H](O)[C@H](O)[C@H]3O)ccc2Cl)cc1 | 73

Tested on: not listed separately
Test: Half life in Sprague-Dawley rat at 1 mg/kg, po by LC-MS/MS analysis
Format: ADME, organism-based
Design: dose 1 mg/kg, route oral
Details: in vivo
Procedure, shortened: as §3

Structure (SMILES) | half-life [h]
COc1ccc(Cc2cc([C@@H]3O[C@H](CO)[C@@H](O)[C@H](O)[C@H]3O)ccc2Cl)cc1 | 3.23

Tested on: not listed separately
Test: Half life in Sprague-Dawley rat at 1 mg/kg, iv by LC-MS/MS analysis
Format: ADME, organism-based
Design: dose 1 mg/kg, route intravenous
Details: in vivo
Procedure, shortened: as §3

Structure (SMILES) | half-life [h]
COc1ccc(Cc2cc([C@@H]3O[C@H](CO)[C@@H](O)[C@H](O)[C@H]3O)ccc2Cl)cc1 | 2.09

Tested on: not listed separately
Test: Oral bioavailability in Sprague-Dawley rat at 1 mg/kg by LC-MS/MS analysis
Format: ADME, organism-based
Details: in vivo
Procedure, shortened: as §3

Structure (SMILES) | bioavailability [%]
COc1ccc(Cc2cc([C@@H]3O[C@H](CO)[C@@H](O)[C@H](O)[C@H]3O)ccc2Cl)cc1 | 77

Tested on: Canis familiaris
Test: Antidiabetic activity in Beagle dog assessed as urinary glucose excretion at 0.03 mg/kg, po administered 1 hr prior to glucose challenge measured after 1 to 24 hrs relative to dapagliflozin
Format: functional, Canis lupus familiaris, Urine
Details: not given
Procedure, shortened: as §1, with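 “post-dose. Urine collected in metabolic cages at 0–8 and 8–24 h, glucose read on a biochemistry analyzer.” for “post-dose.”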

Structure (SMILES) | Activity [mg]
COc1ccc(Cc2cc([C@@H]3O[C@H](CO)[C@@H](O)[C@H](O)[C@H]3O)ccc2Cl)cc1 | 14500

Tested on: not listed separately
Test: Tmax in Sprague-Dawley rat at 1 mg/kg, po by LC-MS/MS analysis
Format: ADME, organism-based
Design: dose 1 mg/kg, route oral
Details: in vivo
Procedure, shortened: as §3

Structure (SMILES) | Tmax [h]
COc1ccc(Cc2cc([C@@H]3O[C@H](CO)[C@@H](O)[C@H](O)[C@H]3O)ccc2Cl)cc1 | 1.75
